Measured values reported in article PMC3082038 (Cancer Chemotherapy and Pharmacology, 2010).

Experiments:
Type in all cases: in vivo, human
solid tumors = assay: Antitumor effect
ELAM-1 = assay: Angiogenesis-related factor: ELAM-1
In short: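 Plasma and urine were collected from patients before treatment and after day 8 and day 28 of oral test compound dosing, and analysed at a central commercial laboratory. ELISA kits were used for human VEGF (plasma and urine), ELAM-1, VCAM-1 and soluble t-PA. Soluble PAI-1 was measured by latex photometric immunoassay. Values are reported as median (range) per time point.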

[1] = system: Japanese patients with solid tumors; assay: Phase I safety: drug-related adverse events, DLT, MTD, recommended dose; conditions: for Recommended dosage: after-meal conditions
In short: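 Dose escalation used three-patient cohorts, alternating b.i.d. and t.i.d., starting at 200 mg/m2 b.i.d. Oral dosing was by body surface area for 28 days continuously. b.i.d. doses were taken within 1 h after meals, about 12 h apart; t.i.d. doses about 6 or 12 h apart. Patients were assessed at least weekly and graded by NCI-CTC v2.0. DLT: grade ≥3 non-haematological or grade ≥4 haematological drug-related event. MTD: DLT in 2/3 or 3/6 patients.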

[2] = Pt 4, SCLC, b.i.d. 400 mg/m^2 (1,200 mg/day)
[3] = Pt 19, NSCLC, t.i.d. 400 mg/m^2 (2,400 mg/day)
[4] = b.i.d. 200 mg/m^2 × 2, n = 3, G1
[5] = b.i.d. 200 mg/m^2 × 2, n = 3, G2
[6] = b.i.d. 400 mg/m^2 × 2, n = 6, G1
[7] = b.i.d. 400 mg/m^2 × 2, n = 6, G2
[8] = b.i.d. 400 mg/m^2 × 2, n = 6, G3
[9] = b.i.d. 500 mg/m^2 × 2, n = 3, G1
[10] = b.i.d. 500 mg/m^2 × 2, n = 3, G2
[11] = t.i.d. 200 mg/m^2 × 3, n = 6, G1
[12] = t.i.d. 200 mg/m^2 × 3, n = 6, G2
[13] = t.i.d. 400 mg/m^2 × 3, n = 6, G1
[14] = t.i.d. 400 mg/m^2 × 3, n = 6, G2
[15] = t.i.d. 400 mg/m^2 × 3, n = 6, G4

Cc1[nH]c(/C=C2\C(=O)Nc3ccccc32)c(C)c1CCC(=O)O [TSU-68, (Z)-5-[(1,2-dihydro-2-oxo-3H-indol-3-ylidene)methyl]-2,4-dimethyl-1H-pyrrole-3-propanoic acid]
NC patients (solid tumors; 10/23 evaluable patients): 43.5%
Tumor control rate (solid tumors; 10/23 patients): 43.5%
PR patient (solid tumors; 23 evaluable patients): not found
TTP (time to progression) (solid tumors; Pt 1, Cervical ca., b.i.d. 200 mg/m^2 (800 mg/day)): 162 days
TTP (time to progression) (solid tumors; Pt 2, NSCLC, b.i.d. 200 mg/m^2 (800 mg/day)): 64 days
TTP (time to progression) (solid tumors; [2]): ≥ 29 days
TTP (time to progression) (solid tumors; Pt 8, Cholecystis ca., b.i.d. 400 mg/m^2 (1,200 mg/day)): 61 days
TTP (time to progression) (solid tumors; Pt 9, NSCLC, b.i.d. 400 mg/m^2 (1,200 mg/day)): ≥ 29 days
TTP (time to progression) (solid tumors; Pt 14, Soft tissue sa., t.i.d. 200 mg/m^2 (600 mg/day)): ≥ 254 days
TTP (time to progression) (solid tumors; Pt 17, NSCLC, t.i.d. 200 mg/m^2 (1,200 mg/day)): 65 days
TTP (time to progression) (solid tumors; [3]): ≥ 28 days
TTP (time to progression) (solid tumors; Pt 20, Colon ca., t.i.d. 400 mg/m^2 (1,800 mg/day)): ≥ 217 days
TTP (time to progression) (solid tumors; Pt 23, Colon ca., t.i.d. 400 mg/m^2 (1,800 mg/day)): ≥ 28 days
Median survival period (solid tumors; all dose levels): 218 days
Median time to progression (solid tumors; all dose levels): 28 days
ELAM-1, median (ELAM-1; day 8, 23 patients): 50 ng/mL
ELAM-1, range (ELAM-1; day 8, 23 patients): 13 to 136 ng/mL
ELAM-1, median (ELAM-1; day 28, 22 patients): 45.5 ng/mL
ELAM-1, range (ELAM-1; day 28, 22 patients): 17 to 114 ng/mL
Patients experiencing DLTs ([1]; 400 mg/m^2 b.i.d. dose level, three plus three patients, grade 3 dyspnea, hypoxemia, pleural effusion and anorexia, and unacceptable grade 2 anorexia): 2 patients
Dose-limiting toxicity (DLT) ([1]; 500 mg/m^2 b.i.d. dose level): not found
Toxicity ≥ G3-4 [1, 2]: G3 (DLT)
Toxicity ≥ G3-4 ([1]; Pt 5, NSCLC, b.i.d. 400 mg/m^2 (1,200 mg/day)): – (DLT)
Toxicity ≥ G3-4 [1, 3]: G4 (DLT)
Abdominal pain upper, Total no. (%) ([1]; all dose levels, n = 24): 5 (20.8) no. (%)
Abdominal pain, Total no. (%) ([1]; all dose levels, n = 24): 11 (45.8) no. (%)
Alkaline phosphatase increased, Total no. (%) ([1]; all dose levels, n = 24): 13 (54.2) no. (%)
Anorexia, Total no. (%) ([1]; all dose levels, n = 24): 12 (50.0) no. (%)
Back pain, Total no. (%) ([1]; all dose levels, n = 24): 5 (20.8) no. (%)
Blood albumin decreased, Total no. (%) ([1]; all dose levels, n = 24): 20 (83.3) no. (%)
Diarrhea, Total no. (%) ([1]; all dose levels, n = 24): 17 (70.8) no. (%)
Discoloration urine/stool, Total no. (%) ([1]; all dose levels, n = 24): 24 (100) no. (%)
Dyspnea, Total no. (%) ([1]; all dose levels, n = 24): 1 (4.2) no. (%)
Face edema, Total no. (%) ([1]; all dose levels, n = 24): 6 (25.0) no. (%)
Headache, Total no. (%) ([1]; all dose levels, n = 24): 7 (29.2) no. (%)
Hypoxia, Total no. (%) ([1]; all dose levels, n = 24): 1 (4.2) no. (%)
Malaise, Total no. (%) ([1]; all dose levels, n = 24): 18 (75.0) no. (%)
Nauseous, Total no. (%) ([1]; all dose levels, n = 24): 9 (37.5) no. (%)
Pericardial effusion, Total no. (%) ([1]; all dose levels, n = 24): 1 (4.2) no. (%)
Pleural effusion, Total no. (%) ([1]; all dose levels, n = 24): 5 (20.8) no. (%)
Vomiting, Total no. (%) ([1]; all dose levels, n = 24): 8 (33.3) no. (%)
γ-glutamyltransferase increased, Total no. (%) ([1]; all dose levels, n = 24): 6 (25.0) no. (%)
No. maximum grade (patients, drug-related adverse events) [1, 4]: 0
Number of patients with drug-related Alkaline phosphatase increased [1, 4]: 1
Number of patients with drug-related Anorexia [1, 4]: 2
Number of patients with drug-related Blood albumin decreased [1, 4]: 1
Number of patients with drug-related Diarrhea [1, 4]: 1
Number of patients with drug-related Discoloration urine/stool [1, 4]: 3
Number of patients with drug-related Malaise [1, 4]: 1
Number of patients with drug-related Serum total protein decreased [1, 4]: 1
No. maximum grade (patients, drug-related adverse events) [1, 5]: 3
Number of patients with drug-related Abdominal pain [1, 5]: 2
Number of patients with drug-related Blood albumin decreased [1, 5]: 1
Number of patients with drug-related Diarrhea [1, 5]: 1
Number of patients with drug-related Malaise [1, 5]: 1
Number of patients with drug-related Nauseous [1, 5]: 1
Number of patients with drug-related Vomiting [1, 5]: 1
No. maximum grade (patients, drug-related adverse events) ([1]; b.i.d. 200 mg/m^2 × 2, n = 3, G3): 0
No. maximum grade (patients, drug-related adverse events) ([1]; b.i.d. 200 mg/m^2 × 2, n = 3, G4): 0
No. maximum grade (patients, drug-related adverse events) [1, 6]: 0
Number of patients with drug-related Abdominal pain [1, 6]: 1
Number of patients with drug-related Abdominal pain upper [1, 6]: 1
Number of patients with drug-related Alkaline phosphatase increased [1, 6]: 6
Number of patients with drug-related Anorexia [1, 6]: 2
Number of patients with drug-related Back pain [1, 6]: 1
Number of patients with drug-related Blood albumin decreased [1, 6]: 2
Number of patients with drug-related Diarrhea [1, 6]: 5
Number of patients with drug-related Discoloration urine/stool [1, 6]: 6
Number of patients with drug-related Headache [1, 6]: 1
Number of patients with drug-related Malaise [1, 6]: 4
Number of patients with drug-related Nauseous [1, 6]: 2
Number of patients with drug-related Pleural effusion [1, 6]: 1
Number of patients with drug-related Vomiting [1, 6]: 2
Number of patients with drug-related γ-glutamyltransferase increased [1, 6]: 1
No. maximum grade (patients, drug-related adverse events) [1, 7]: 5
Number of patients with drug-related Abdominal pain [1, 7]: 2
Number of patients with drug-related Anorexia [1, 7]: 1
Number of patients with drug-related Back pain [1, 7]: 1
Number of patients with drug-related Blood albumin decreased [1, 7]: 2
Number of patients with drug-related Headache [1, 7]: 2
Number of patients with drug-related Nauseous [1, 7]: 1
Number of patients with drug-related Serum total protein decreased [1, 7]: 1
Number of patients with drug-related γ-glutamyltransferase increased [1, 7]: 2
No. maximum grade (patients, drug-related adverse events) [1, 8]: 1
Number of patients with drug-related Anorexia [1, 8]: 1
Number of patients with drug-related Dyspnea [1, 8]: 1
Number of patients with drug-related Hypoxia [1, 8]: 1
Number of patients with drug-related Pleural effusion [1, 8]: 1
No. maximum grade (patients, drug-related adverse events) ([1]; b.i.d. 400 mg/m^2 × 2, n = 6, G4): 0
No. maximum grade (patients, drug-related adverse events) [1, 9]: 0
Number of patients with drug-related Abdominal pain upper [1, 9]: 1
Number of patients with drug-related Alkaline phosphatase increased [1, 9]: 1
Number of patients with drug-related Anorexia [1, 9]: 2
Number of patients with drug-related Blood albumin decreased [1, 9]: 1
Number of patients with drug-related Diarrhea [1, 9]: 1
Number of patients with drug-related Discoloration urine/stool [1, 9]: 3
Number of patients with drug-related Face edema [1, 9]: 1
Number of patients with drug-related Headache [1, 9]: 1
Number of patients with drug-related Malaise [1, 9]: 3
Number of patients with drug-related Nauseous [1, 9]: 3
Number of patients with drug-related Pleural effusion [1, 9]: 1
Number of patients with drug-related Serum total protein decreased [1, 9]: 1
Number of patients with drug-related Vomiting [1, 9]: 2
No. maximum grade (patients, drug-related adverse events) [1, 10]: 3
Number of patients with drug-related Abdominal pain upper [1, 10]: 1
Number of patients with drug-related Blood albumin decreased [1, 10]: 2
Number of patients with drug-related Headache [1, 10]: 1
Number of patients with drug-related Serum total protein decreased [1, 10]: 1
No. maximum grade (patients, drug-related adverse events) ([1]; b.i.d. 500 mg/m^2 × 2, n = 3, G3): 0
No. maximum grade (patients, drug-related adverse events) ([1]; b.i.d. 500 mg/m^2 × 2, n = 3, G4): 0
Recommended dose suggested by the Independent Data Monitoring Committee ([1]; b.i.d. after meals): 400 mg/body
Recommended dosage ([1]; b.i.d.): ≤ 400 mg/m^2
No. maximum grade (patients, drug-related adverse events) [1, 11]: 1
Number of patients with drug-related Abdominal pain [1, 11]: 1
Number of patients with drug-related Alkaline phosphatase increased [1, 11]: 2
Number of patients with drug-related Anorexia [1, 11]: 2
Number of patients with drug-related Blood albumin decreased [1, 11]: 5
Number of patients with drug-related Diarrhea [1, 11]: 4
Number of patients with drug-related Discoloration urine/stool [1, 11]: 6
Number of patients with drug-related Face edema [1, 11]: 2
Number of patients with drug-related Malaise [1, 11]: 6
Number of patients with drug-related Nauseous [1, 11]: 1
Number of patients with drug-related Pleural effusion [1, 11]: 1
Number of patients with drug-related Serum total protein decreased [1, 11]: 1
Number of patients with drug-related Vomiting [1, 11]: 3
Number of patients with drug-related γ-glutamyltransferase increased [1, 11]: 1
No. maximum grade (patients, drug-related adverse events) [1, 12]: 5
Number of patients with drug-related Abdominal pain [1, 12]: 2
Number of patients with drug-related Abdominal pain upper [1, 12]: 2
Number of patients with drug-related Back pain [1, 12]: 1
Number of patients with drug-related Blood albumin decreased [1, 12]: 1
Number of patients with drug-related Diarrhea [1, 12]: 1
No. maximum grade (patients, drug-related adverse events) ([1]; t.i.d. 200 mg/m^2 × 3, n = 6, G3): 0
No. maximum grade (patients, drug-related adverse events) ([1]; t.i.d. 200 mg/m^2 × 3, n = 6, G4): 0
No. maximum grade (patients, drug-related adverse events) [1, 13]: 0
Number of patients with drug-related Abdominal pain [1, 13]: 1
Number of patients with drug-related Alkaline phosphatase increased [1, 13]: 2
Number of patients with drug-related Anorexia [1, 13]: 1
Number of patients with drug-related Blood albumin decreased [1, 13]: 3
Number of patients with drug-related Diarrhea [1, 13]: 3
Number of patients with drug-related Discoloration urine/stool [1, 13]: 6
Number of patients with drug-related Face edema [1, 13]: 3
Number of patients with drug-related Headache [1, 13]: 2
Number of patients with drug-related Malaise [1, 13]: 3
Number of patients with drug-related Nauseous [1, 13]: 1
Number of patients with drug-related Pleural effusion [1, 13]: 1
Number of patients with drug-related Serum total protein decreased [1, 13]: 1
Number of patients with drug-related γ-glutamyltransferase increased [1, 13]: 2
No. maximum grade (patients, drug-related adverse events) [1, 14]: 5
Number of patients with drug-related Abdominal pain [1, 14]: 2
Number of patients with drug-related Alkaline phosphatase increased [1, 14]: 1
Number of patients with drug-related Anorexia [1, 14]: 1
Number of patients with drug-related Back pain [1, 14]: 2
Number of patients with drug-related Blood albumin decreased [1, 14]: 2
Number of patients with drug-related Diarrhea [1, 14]: 1
No. maximum grade (patients, drug-related adverse events) ([1]; t.i.d. 400 mg/m^2 × 3, n = 6, G3): 0
No. maximum grade (patients, drug-related adverse events) [1, 15]: 1
Number of patients with drug-related Pericardial effusion [1, 15]: 1
MTD (maximum tolerated dose) ([1]; t.i.d. after meals, up to 400 mg/m^2): not reached
Recommended dosage ([1]; t.i.d.): ≤ 400 mg/m^2
